# PMC6263297 (Drug Design, Development and Therapy, 2018)
# Where two headings read alike, the source gives them in different places.
# Tests used:
# [1] = format: in vivo, human (healthy Chinese volunteers); details: single doses over the range 0.25–0.50 mg
# [2] = Safety assessment: treatment-related adverse events; format: in vivo, human (healthy Chinese volunteers)
# Procedure, shortened: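 The same 12 volunteers received three single-dose periods (0.25, 0.375, 0.5 mg orally after >10 h fast, 10-day washouts), then 0.375 mg once daily for 11 days. Adverse events were collected by interview and monitoring and graded for relation to treatment (probably/possibly). Vital signs, physical examination, clinical laboratory tests and ECG were done at screening and at study completion.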
# PDE4 enzyme = details: in vitro; cited from earlier work
# [3] = cited from earlier work
# patients with asthma = details: oral 0.10, 0.25, and 0.50 mg once daily; cited from earlier work
# [4] = system: acute exacerbations of COPD; details: treated over 4 weeks; cited from earlier work
# [5] = cited from earlier work; remark: listed apart in the source
# [6] = single and multiple oral doses, all subjects
# [7] = single- and multiple-dose studies together
# [8] = after receiving 0.5 mg roflumilast
smiles,measurement,setting,value
O=C(Nc1c(Cl)cncc1Cl)c1ccc(OC(F)F)c(OCC2CC2)c1 [Roflumilast],mean t1/2 over the three single-dose groups,[1],~ 20 hours
same,number of TRAEs reported,[2]; 0.25 mg single dose,Seven
same,number of TRAEs reported,[2]; 0.375 mg multiple doses,25
same,serious adverse events,[2]; across the trial,no serious adverse events
same,overall safety and tolerability,"[2]; healthy Chinese volunteers, single doses 0.25–0.5 mg and multiple doses 0.375 mg",safe and well-tolerated
same,Any adverse event: number of subjects (%) reporting TRAEs,[2]; multiple doses 0.375 mg (n=12),12 subjects (%)
same,number of TRAEs of moderate degree,[2]; presenting as acute gastroenteritis,one
same,number of TRAEs of severe degree,[2]; presenting as diarrhea,one
same,"Diarrhea, share of subjects",[2]; [6],30.8%
same,"Dizziness, share of subjects",[2]; [6],53.8%
same,"Elevated creatine kinase level, share of subjects",[2]; [6],15.4%
same,"Elevated total bilirubin level, share of subjects",[2]; [6],15.4%
same,"Headache, share of subjects",[2]; [6],23.1%
same,"Nausea, share of subjects",[2]; [6],53.8%
same,"Upper respiratory tract infection, share of subjects",[2]; [6],23.1%
same,number of TRAEs of mild degree,[2]; [7],Forty-six
same,total number of treatment-related adverse events,[2]; [7],48
same,potency upon inhibition of the PDE4 enzyme relative to roflumilast N-oxide,PDE4 enzyme,three times more potent
same,effective half-life (t1/2),[3]; after dosing of 0.5 mg roflumilast,8 to 31 h
same,effect of food intake on Cmax (decrease),[3]; food intake,~ 40%
same,effect of food intake on Tmax (delay),[3]; food intake,1 h
same,effect of food intake on the total inhibitory activity of PDE4,[3]; food intake,does not affect
same,effect on forced expiratory volume in 1 second,patients with asthma,statistically significant effects with dose-related increases from baseline
same,percentage of sputum neutrophils,[4],statistically significant greater reduction
same,sputum myeloperoxidase concentration,[4],statistically significant greater reduction
same,number of AEs reported,[5]; 15 subjects after receiving 0.5 mg roflumilast,59
same,"Abdominal discomfort, share of subjects",[5]; [8],20%
same,"Headache, share of subjects",[5]; [8],46.7%
same,"Nausea, share of subjects",[5]; [8],20%
same,subjects who exited the study because of AEs,"[5]; of 19 subjects, erectile dysfunction, visual flicker, blurred vision",2 subjects
